Assay results from ChEMBL document CHEMBL1127665, “Synthesis and antibacterial activity of new quinolones containing a 7-[3-(1-amino-1-methylethyl)-1-pyrrolidinyl] moiety. Gram-positive agents with excellent oral activity and low side-effect potential” (J Med Chem, 1994).
In brackets after ≈: the same amount, converted by molar mass.

Key:
[1] = test system: Staphylococcus aureus; experiment: Minimum inhibitory concentration against Staphylococcus aureus H 228; assay type: functional
How it was run: (§1)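 Tested by microtitration against a panel of 10 Gram-positive and Gram-negative organisms. MIC is reported in μg/mL.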

[2] = test system: Providencia rettgeri; experiment: Minimum inhibitory concentration against M1771 strain of Providencia rettgeri; assay type: functional; how it was run: as §1
[3] = test system: Staphylococcus aureus; experiment: Minimum inhibitory concentration against Staphylococcus aureus UC-76; assay type: functional; how it was run: as §1
[4] = test system: Escherichia coli; experiment: Minimum inhibitory concentration against Escherichia coli Vogel; assay type: functional; how it was run: as §1
[5] = test system: Enterococcus faecalis; experiment: Minimum inhibitory concentration against Streptococcus faecalis MGH-2; assay type: functional; how it was run: as §1
[6] = test system: Streptococcus pyogenes; experiment: Minimum inhibitory concentration against Streptococcus pyogenes C203; assay type: functional; how it was run: as §1
[7] = test system: Streptococcus pneumoniae; experiment: Minimum inhibitory concentration tested against Streptococcus pneumoniae SV-1; assay type: functional; how it was run: as §1
[8] = test system: Mus musculus; experiment: In vivo antibacterial activity against Escherichia coli after following oral administration; assay type: functional; settings: read-out: PD50
How it was run: (§2)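 Acute lethal systemic infection in female Charles River CD-1 mice. Compound given orally or subcutaneously. Potency expressed as median protective dose (PD50, mg/kg), the dose preventing death in 50% of animals.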

[9] = test system: Mus musculus; experiment: In vivo antibacterial activity against Streptococcus pyogenes after following oral administration; assay type: functional; settings: read-out: PD50; how it was run: as §2
[10] = test system: Enterobacter cloacae; experiment: Minimum inhibitory concentration against Enterobacter cloacae MA 2646; assay type: functional
[11] = test system: Mus musculus; experiment: In vivo antibacterial activity against Streptococcus pyogenes after following subcutaneous administration; assay type: functional; settings: sc, read-out: PD50; how it was run: as §2
[12] = test system: Mus musculus; experiment: In vivo antibacterial activity against Escherichia coli after following subcutaneous administration; assay type: functional; settings: sc, read-out: PD50; how it was run: as §2
[13] = test system: Pseudomonas aeruginosa; experiment: Minimum inhibitory concentration against U1-18 cell line from Pseudomonas aeruginosa; assay type: functional; how it was run: as §1
[14] = test system: Klebsiella pneumoniae; experiment: Minimum inhibitory concentration against Klebsiella pneumoniae MGH-2; assay type: functional; how it was run: as §1
[15] = test system: V79; experiment: Clonogenic cytotoxicity against Hamster V-79 cells; assay type: cell-based; settings: Cricetulus griseus
[16] = The no effect dose (NED) for phototoxicity in mouse; assay type: organism-based; settings: in vivo, read-out: NED
How it was run: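 Female CD-1 mice were depilated and dosed orally, with five animals per dose plus controls. After each dose the mice were exposed to UVA for 3 h. This was repeated daily for 4 days. Any redness or erythema relative to control was scored positive. The value is the highest dose producing no effect, in mg/kg.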

Row | SMILES | MIC [1] [µg/mL] | MIC [2] [µg/mL] | MIC [3] [µg/mL] | MIC [4] [µg/mL] | MIC [5] [µg/mL] | MIC [6] [µg/mL] | MIC [7] [µg/mL] | ED50 [8] [mg/kg] | ED50 [9] [mg/kg] | MIC [10] [µg/mL] | ED50 [11] [mg/kg] | ED50 [12] [mg/kg] | MIC [13] [µg/mL] | MIC [14] [µg/mL] | IC50 [15] [µg/mL] | NOAEL [16] [mg/kg]
1 | NCC1CCN(c2c(F)cc3c(=O)c(C(=O)O)cn(C4CC4)c3c2Cl)C1 (configuration not stated) | 0.003 (≈ 0.0079 µM) | 0.05 (≈ 0.132 µM) | 0.003 (≈ 0.0079 µM) | 0.025 (≈ 0.0658 µM) | 0.006 (≈ 0.0158 µM) | 0.003 (≈ 0.0079 µM) | 0.003 (≈ 0.0079 µM) | 33 | 5 | 0.025 (≈ 0.0658 µM) | 0.2 | 1 | 0.4 (≈ 1.05 µM) | 0.05 (≈ 0.132 µM) |  | 
2 | NCC1CCN(c2cc3c(cc2F)c(=O)c(C(=O)O)cn3C2CC2)C1 (configuration not stated) | 0.05 (≈ 0.145 µM) | 0.2 (≈ 0.579 µM) | 0.006 (≈ 0.0174 µM) | 0.05 (≈ 0.145 µM) | 0.05 (≈ 0.145 µM) | 0.013 (≈ 0.0376 µM) | 0.013 (≈ 0.0376 µM) | > 100 | > 100 | 0.1 (≈ 0.29 µM) | 4 | 2 | 0.8 (≈ 2.32 µM) | 0.1 (≈ 0.29 µM) |  | 
3 | NCC1CCN(c2nc3c(cc2F)c(=O)c(C(=O)O)cn3C2CC2)C1 (configuration not stated) | 0.1 (≈ 0.289 µM) | 0.4 (≈ 1.15 µM) | 0.003 (≈ 0.00866 µM) | 0.05 (≈ 0.144 µM) | 0.025 (≈ 0.0722 µM) | 0.025 (≈ 0.0722 µM) | 0.1 (≈ 0.289 µM) | 17 | 39 | 0.1 (≈ 0.289 µM) | 4 | 1 | 0.2 (≈ 0.577 µM) | 0.1 (≈ 0.289 µM) | 42 (≈ 121 µM) | 
4 | NC1CCN(c2c(F)cc3c(=O)c(C(=O)O)cn(C4CC4)c3c2F)C1 (configuration not stated) | 0.05 (≈ 0.143 µM) | 0.05 (≈ 0.143 µM) | 0.025 (≈ 0.0716 µM) | 0.013 (≈ 0.0372 µM) | 0.05 (≈ 0.143 µM) | 0.05 (≈ 0.143 µM) | 0.05 (≈ 0.143 µM) | 1 | 8 | 0.025 (≈ 0.0716 µM) | 2 | 0.2 | 0.1 (≈ 0.286 µM) | 0.025 (≈ 0.0716 µM) |  | 3
5 | COc1c(N2CCC(CN)C2)c(F)cc2c(=O)c(C(=O)O)cn(C3CC3)c12 (configuration not stated) | 0.025 (≈ 0.0666 µM) | 0.1 (≈ 0.266 µM) | 0.003 (≈ 0.00799 µM) | 0.05 (≈ 0.133 µM) | 0.013 (≈ 0.0346 µM) | 0.003 (≈ 0.00799 µM) | 0.003 (≈ 0.00799 µM) |  | 11 | 0.05 (≈ 0.133 µM) | 0.6 |  | 0.8 (≈ 2.13 µM) | 0.1 (≈ 0.266 µM) |  | 
6 | C[C@H](N)C1CCN(c2nc3c(cc2F)c(=O)c(C(=O)O)cn3C2CC2)C1 (some centres not stated) | 0.05 (≈ 0.139 µM) | 0.4 (≈ 1.11 µM) | 0.006 (≈ 0.0166 µM) | 0.05 (≈ 0.139 µM) | 0.05 (≈ 0.139 µM) | 0.013 (≈ 0.0361 µM) | 0.006 (≈ 0.0166 µM) | 6 | 14 | 0.05 (≈ 0.139 µM) | 2 | 1 | 0.8 (≈ 2.22 µM) | 0.1 (≈ 0.277 µM) | 100 (≈ 277 µM) | 67
7 | CC(C)(N)[C@@H]1CCN(c2nc3c(cc2F)c(=O)c(C(=O)O)cn3C2CC2)C1.Cl | 0.1 | 0.4 | 0.003 | 0.05 | 0.05 | 0.013 | 0.006 | 5 | 4 | 0.1 | 1 | 1 | 1.6 | 0.2 | 130 | 73
8 | CC(C)(N)[C@@H]1CCN(c2c(F)cc3c(=O)c(C(=O)O)cn(C4CC4)c3c2Cl)C1.Cl | 0.006 | 0.2 | 0.003 | 0.05 | 0.013 | 0.003 | 0.003 | 8 | 2 | 0.05 | 0.1 | 1 | 0.8 | 0.1 | < 8 | 
9 | CC(C)(N)[C@@H]1CCN(c2nc3c(cc2F)c(=O)c(C(=O)O)cn3-c2ccc(F)cc2F)C1.Cl | 0.05 | 0.8 | 0.025 | 0.2 | 0.1 | 0.05 | 0.05 |  |  | 0.2 |  |  | 3.1 | 0.4 |  | 
